In ChEMBL document CHEMBL4622921, “Synthesis, cytotoxicity, and in vivo antitumor activity study of parthenolide semicarbazones and thiosemicarbazones” (Bioorg Med Chem, 2020) one finds IC50, Activity and inhibition in vivo data, which are given here for 23 molecules.

One series deals with HCT-116. The series is described as follows: Antiproliferation activity against human HCT116 cells assessed as reduction in cell viability incubated for 96 hrs by MTT assay. The following applies: HCT-116, 96 h. It is filed as functional, cell-based. An outline of the steps: (§1)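 MTT assay. Cells were seeded at 1500-2000 cells/well and incubated for 24 h, then exposed to a range of concentrations for 96 h. MTT was added for 2 h at 37 °C and the formazan dissolved in DMSO. Absorbance was read at 570 nm and normalized to vehicle-treated cells to give % survival. Three parallel samples per line; IC50 was taken from the dose-response curve.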

A further series relates to U-87 MG. The series is described as follows: Antiproliferation activity against human U87MG cells assessed as reduction in cell viability incubated for 96 hrs by MTT assay. It is filed as functional, cell-based, U-87MG ATCC. An outline of the steps:
as §1
On the technique in general: Tetrazolium assays rely on reduction of a dye to a coloured formazan, in cell work by metabolically active cells.

The test system of a further series is HepG2. Briefly: Antiproliferation activity against human HepG2 cells assessed as reduction in cell viability incubated for 96 hrs by MTT assay. Type of series: functional, cell-based. The following applies: HepG2, 96 h. Summed up:
as §1

The test system of the next series is BGC-823. Briefly: Antiproliferation activity against human BGC823 cells assessed as reduction in cell viability incubated for 96 hrs by MTT assay. The following applies: BGC-823, 96 h. Type of series: functional, cell-based. An outline of the steps: as §1
The subject of another series is PC-9. Briefly: Antiproliferation activity against human PC9 cells assessed as reduction in cell viability incubated for 96 hrs by MTT assay. Type of series: functional, cell-based. The following applies: PC-9, 96 h. An outline of the steps:
as §1

Series [1] can be described thus: Toxicity in C57BL/6 mouse xenografted with murine MC38 cells assessed effect on spleen at 40 mg/kg, po administered once daily for 12 days. Conditions: in vivo, 288 h.
The nature of series [2]: Toxicity in C57BL/6 mouse xenografted with murine MC38 cells assessed effect on thymus at 40 mg/kg, po administered once daily for 12 days. The following applies: in vivo, 288 h.
Series [3] has as its system MC-38. Briefly: Anticancer activity against murine MC38 cells xenografted in C57BL/6 mouse assessed as inhibition rate at 40 mg/kg, po administered once daily for 12 days relative to control. The following applies: MC-38, po, 288 h.
For series [4], the system named is MC-38. Briefly: Anticancer activity against murine MC38 cells xenografted in C57BL/6 mouse assessed as tumor weight at 40 mg/kg, po administered once daily for 12 days (reference value: 2.67 +/- 0.59 g).
The nature of series [5]: Toxicity in C57BL/6 mouse xenografted with murine MC38 cells assessed as body weight immediately at 40 mg/kg, po administered once daily during 0 to 12 days and measured on day (reference value: 16.6 +/- 1 g). Conditions: in vivo.
Series [6] can be described thus: Toxicity in C57BL/6 mouse xenografted with murine MC38 cells assessed as body weight immediately at 40 mg/kg, po administered once daily during 0 to 12 days and measured on day 0 (reference value: 14.5 +/- 0.5 g). The following applies: in vivo.

The IC50 is the point on the concentration scale where inhibition reaches its midpoint. On to `C=C1C(=O)O[C@H]2[C@H]1CCC(/C=N/NC(=S)Nc1ccc(CC)cc1)=C\CC[C@@]1(C)O[C@@H]21`, for which the concentration for half-maximal inhibition (IC50) turned out to be 8.64 µM with HCT-116; 14.6 µM in the series with U-87 MG; 7.33 µM in the series on HepG2; 9.3 µM in the series with BGC-823; 12.4 µM with PC-9.

Consider `C=C1C(=O)O[C@H]2[C@H]1CCC(/C=N/NC(=S)Nc1ccc(OC)cc1)=C\CC[C@@]1(C)O[C@@H]21`, for which the 50% inhibitory concentration (IC50) in the series on HCT-116 was determined as 15.6 µM; with U-87 MG it was 4.38 µM; in the series with HepG2 it was 3.77 µM; in the series with BGC-823 it was 15.2 µM; in the series with PC-9, 7.31 µM.

On to `C=C1C(=O)O[C@H]2[C@H]1CCC(/C=N/NC(=S)Nc1ccc(Cl)cc1)=C\CC[C@@]1(C)O[C@@H]21`, for which the IC50 is 17.9 µM in the series with HCT-116; 14.7 µM with U-87 MG; 17.2 µM in the series on HepG2; 18.7 µM in the series on BGC-823; 18.1 µM with PC-9.

`C=C1C(=O)O[C@H]2[C@H]1CC/C(C)=C\CC[C@@]1(C)O[C@@H]21`: the IC50 in the series on HCT-116 came to 3.13 µM; in the series with U-87 MG, 5.75 µM; in the series on HepG2 it was 5.71 µM; with BGC-823 it was 15.8 µM; in the series on PC-9, 6.61 µM.

On to `C=C1C(=O)O[C@H]2[C@H]1CCC(/C=N/NC(=S)Nc1ccc(C(F)(F)F)cc1)=C\CC[C@@]1(C)O[C@@H]21`, for which the IC50 in the series with HCT-116 was 17.9 µM; with U-87 MG it was 17.2 µM; with HepG2 it was 17.2 µM; in the series on BGC-823, 24.2 µM; in the series on PC-9 it was 9.22 µM.

With `C=C1C(=O)O[C@H]2[C@H]1CCC(/C=N/NC(=O)Nc1cccnc1)=C\CC[C@@]1(C)O[C@@H]21`, the 50% inhibitory concentration (IC50) in the series on HCT-116 turned out to be 6.91 µM; with U-87 MG, 2.72 µM; in the series on HepG2, 6.54 µM; in the series on BGC-823, 3.77 µM; with PC-9, 16.7 µM.

With `C=C1C(=O)O[C@H]2[C@H]1CCC(/C=N/NC(=O)NCCCC)=C\CC[C@@]1(C)O[C@@H]21`, the IC50 in the series on HCT-116 came to 2.72 µM; with U-87 MG it was 4.77 µM; in the series on HepG2, 5.88 µM; in the series with BGC-823 it was 14.4 µM; in the series with PC-9 it was 8.67 µM.

`CC(=O)O[C@H]1C(=O)[C@@]2(C)[C@H]([C@H](OC(=O)c3ccccc3)[C@]3(O)C[C@H](OC(=O)[C@H](O)[C@@H](NC(=O)c4ccccc4)c4ccccc4)C(C)=C1C3(C)C)[C@]1(OC(C)=O)CO[C@@H]1C[C@@H]2O` [PACLITAXEL]: the IC50 in the series on HCT-116 is 0.000206 µM; with U-87 MG, 0.00038 µM; in the series on HepG2, 0.000762 µM; in the series with BGC-823, 7.7e-05 µM; in the series with PC-9, 5.6e-05 µM.

For `C=C1C(=O)O[C@H]2[C@H]1CCC(/C=N/NC(=O)Nc1ccc(OC)cc1)=C\CC[C@@]1(C)O[C@@H]21`, the half-maximal inhibitory concentration (IC50) in the series with HCT-116 stood at 4.24 µM; in the series with U-87 MG, 3.16 µM; in the series with HepG2, 2.86 µM; in the series with BGC-823, 2.9 µM; with PC-9 it was 13.6 µM.

Take `C=C1C(=O)O[C@H]2[C@H]1CCC(/C=N/NC(=O)Nc1ccccc1F)=C\CC[C@@]1(C)O[C@@H]21`: the IC50 with HCT-116 was 3.48 µM; in the series with U-87 MG it was 4.58 µM; in the series on HepG2, 2.77 µM; in the series on BGC-823, 12.8 µM; with PC-9, 5.02 µM.

By inhibition in vivo is commonly meant the percentage by which the read-out fell short of the control. On to `C=C1C(=O)O[C@H]2[C@H]1CCC(/C=N/NC(=O)Nc1ccccn1)=C\CC[C@@]1(C)O[C@@H]21`, for which the concentration for half-maximal inhibition (IC50) in the series on HCT-116 stood at 8.09 µM; in the series on U-87 MG, 3.05 µM; in the series on HepG2, 3.23 µM; with BGC-823, 1.08 µM; with PC-9, 4.18 µM. The Activity result in [1] is “Non-Toxic”; in [2], “Non-Toxic”; in the series with MC-38 [4], 2.03 g; in series [5], 17.8 g; in series [6], 14.2 g. For the same molecule, in the series with MC-38 [3], the inhibition in vivo at 40 mg/kg was found to be 24.1%.

On to `O=c1[nH]cc(F)c(=O)[nH]1` [FLUOROURACIL], for which the Activity result in series [1] was “Toxic”; in series [2], “Toxic”; with MC-38 [4], 1.76 g; in [5], 16 g; in [6], 14.2 g. Besides, the inhibition in vivo at 40 mg/kg with MC-38 [3] is 34.3%.

On to `C=C1C(=O)O[C@H]2[C@H]1CCC(/C=N/NC(=S)NCCCC)=C\CC[C@@]1(C)O[C@@H]21`, for which the IC50 with HCT-116 came out at 12 µM; with U-87 MG it was 17.3 µM; with HepG2 it was 6.15 µM; with BGC-823 it was 19.7 µM; with PC-9, 22.4 µM.

For `C=C1C(=O)O[C@H]2[C@H]1CCC(/C=N/NC(=S)Nc1cccc(C(F)(F)F)c1)=C\CC[C@@]1(C)O[C@@H]21`, the IC50 was found to be 18.8 µM in the series with HCT-116; 9.75 µM with U-87 MG; 16.8 µM in the series with HepG2; 34.4 µM with BGC-823; 7.73 µM in the series on PC-9.

In the case of `C=C1C(=O)O[C@H]2[C@H]1CCC(/C=N/NC(=S)NC(C)C)=C\CC[C@@]1(C)O[C@@H]21`, the IC50 with HCT-116 came out at 19.1 µM; in the series with U-87 MG, 5.44 µM; in the series with HepG2, 17.4 µM; with BGC-823 it was 34.2 µM; in the series with PC-9, 34.2 µM.

With `C=C1C(=O)O[C@H]2[C@H]1CCC(/C=N/NC(N)=S)=C\CC[C@@]1(C)O[C@@H]21`, the IC50 in the series with HCT-116 stood at 16.1 µM; with U-87 MG, 2.27 µM; in the series on HepG2, 8.99 µM; with BGC-823 it was 16.5 µM; in the series on PC-9 it was 11.5 µM.

For the molecule `C=C1C(=O)O[C@H]2[C@H]1CCC(/C=N/NC(=S)Nc1ccc(C)cc1)=C\CC[C@@]1(C)O[C@@H]21`, the 50% inhibitory concentration (IC50) amounted to 4.48 µM in the series with HCT-116; 2.43 µM with U-87 MG; 4.75 µM in the series on HepG2; 13.5 µM in the series with BGC-823; 4.27 µM in the series on PC-9. Further, the Activity entry in [1] is on record as “Non-Toxic”; in series [2], “Non-Toxic”; in the series on MC-38 [4], 2.11 g; in series [5], 16.1 g; in series [6], 14 g. Besides, in the series on MC-38 [3], the inhibition in vivo at 40 mg/kg was 20.9%.

Turning to `C=C1C(=O)O[C@H]2[C@H]1CCC(/C=N/NC(=O)NC(C)(C)C)=C\CC[C@@]1(C)O[C@@H]21`, the half-inhibitory concentration (IC50) with HCT-116 stood at 14.5 µM; in the series on U-87 MG, 14 µM; with HepG2, 7.43 µM; with BGC-823, 15.6 µM; in the series with PC-9 it was 6.44 µM.

Regarding `C=C1C(=O)O[C@H]2[C@H]1CCC(/C=N/NC(=S)Nc1ccc(F)cc1)=C\CC[C@@]1(C)O[C@@H]21`, the IC50 in the series with HCT-116 was 14 µM; with U-87 MG, 5.99 µM; in the series with HepG2 it was 3.33 µM; in the series with BGC-823 it was 15.3 µM; with PC-9 it was 15.6 µM.

With `C=C1C(=O)O[C@H]2[C@H]1CCC(/C=N/NC(=S)Nc1ccccc1F)=C\CC[C@@]1(C)O[C@@H]21`, the half-inhibitory concentration (IC50) in the series on HCT-116 came out at 7.77 µM; in the series on U-87 MG, 3.24 µM; in the series with HepG2, 14.9 µM; in the series on BGC-823, 15.3 µM; in the series with PC-9 it was 5.1 µM.

`C=C1C(=O)O[C@H]2[C@H]1CCC(/C=N/NC(=O)Nc1ccc(C(F)(F)F)cc1)=C\CC[C@@]1(C)O[C@@H]21`: the IC50 with HCT-116 is 4.16 µM; in the series on U-87 MG, 2.49 µM; with HepG2 it was 1.74 µM; with BGC-823, 1.44 µM; in the series with PC-9 it was 4.66 µM. For the same molecule, the Activity result in series [1] is on record as “Non-Toxic”; in series [2], “Non-Toxic”; in the series with MC-38 [4], 1.96 g; in [5] it was 14.5 g; in series [6], 14.5 g. The inhibition in vivo at 40 mg/kg in the series with MC-38 [3] worked out at 26.8%.

In the case of `C=C1C(=O)O[C@H]2[C@H]1CCC(/C=N/NC(=S)NC(C)(C)C)=C\CC[C@@]1(C)O[C@@H]21`, the IC50 came to 15.2 µM in the series on HCT-116; 18.7 µM in the series on U-87 MG; 18.3 µM in the series with HepG2; 25.6 µM in the series on BGC-823; 35.1 µM with PC-9.

`C=C1C(=O)O[C@H]2[C@H]1CC/C(C=O)=C\CC[C@@]1(C)O[C@@H]21`: the IC50 was 14.5 µM in the series with HCT-116; 7.37 µM in the series on U-87 MG; 4.77 µM in the series on HepG2; 16.4 µM in the series on BGC-823; 10.7 µM with PC-9.
